Only some compounds are listed: those with a hit (about 4.1% of all), similar ones and a draw of the others.
KCC2 mod = modulators of human KCC2 chloride dependent transport. Q9H2X9. KCC2 cells, thallium flux FluoZin-2 fluorescence. B-score of Tl+ flux slope (higher = more flux/activation; lower = inhibition) at 10 µM. 190,000 tested, 2.2% active;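 active = thallium flux slope and its plate-corrected score both differing from the plate sample mean at a set confidence after two filtering rounds, in either direction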;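 also: slope of fluorescence scaled to starting intensity during 10 to 20 s after thallium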
KCNQ1 act = human KCNQ1 channel potentiation or activation. CHO-K1 KCNQ1, thallium flux FluxOR fluorescence; hits give high values. B-score at 10 µM. 310,000 tested, 0.35% active. AID 2648;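 active = fluorescence ratio B-score, a plate-corrected score, at least three library SD, with initial intensity B-score within 5 SD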
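assay system = CHO-K1 cells stably expressing KCNQ1 | medium = assay buffer, equal DMSO in all wells | timing = 37 °C overnight plating, 90-min dark dye load, 20-min compound pretreatment | measured by = kinetic FluxOR thallium fluorescence, 10-s 1-Hz baseline, 110-s post-stimulus read | measure = fluorescence change relative to baseline, converted to B score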
hERG rescue = compounds protecting human hERG from proarrhythmic drug block; CHO-hERG, FluxOR thallium flux, dofetilide IC70 present; 310,000 tested, 0.51% active; activation (rescue from dofetilide block), less the hit threshold, % at 10 µM; Q12809;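 active = activation above the mean of controls blocked by dofetilide plus 5 SD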;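 also: thallium influx through hERG after potassium depolarization seen as dye fluorescence rise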
KCNQ1 inh = human KCNQ1 channel inhibition | AID 2642 | P51787 | CHO-K1 KCNQ1, FluxOR thallium flux fluorescence; hits give high values | 310,000 tested, 1.3% active | B-score at 10 µM;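 active = compounds whose thallium flux B-score, printed positive for inhibition, exceeds three library SD while starting fluorescence stays within three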;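 also: channel opened by potassium depolarization with thallium stimulus after 20 min compound exposure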
KCNK9 inh = blocks the human KCNK9 two-pore domain potassium channel; Q9NPC2; HEK293 KCNK9, FluxOR thallium flux fluorescence; hits give low values; B-score at 10 µM; 310,000 tested, 1.2% active; AID 488922;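 active = ratio B-score over 3 SD below the library mean, with starting fluorescence within 5 SD of its mean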;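 also: negative B-score means less thallium flux so channel inhibition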
KCNK3 block = human KCNK3 channel inhibition, primary screen; B-score at 10 µM; 340,000 tested, 0.84% active; CHO-KCNK3 thallium flux, FluxOR fluorescence; hits give low values; AID 602410; O14649;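 active = B-score under library mean minus 4 SD, starting fluorescence ratio at most library mean plus 5 SD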;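 also: more negative B-score means stronger inhibition of thallium flux through KCNK3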
KCNQ1 inh valid = human KCNQ1 channel inhibition, validation assay. AID 588353. shares compounds with KCNQ1 inh. inhibition, % at 10 µM. KCNQ1 cell line, FluxOR thallium flux fluorescence. 1,600 tested, 93% active;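 active = primary screen active, with duplicate mean exceeding buffer control mean plus 3 SD of buffer wells, cut at about 28% in these data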;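 also: 0% = buffer control ratio and 100% = XE991 inhibitor control ratio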
CHO Tl flux = activity in parental CHO cells lacking KCNQ1 | parental CHO-K1, FluxOR thallium flux fluorescence ratio; hits give low values; zero means no signal rise above baseline | 1,600 tested, 21% active | fluorescence ratio (Tl flux) at 10 µM | shares compounds with KCNQ1 inh | AID 588366;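 active = mean of duplicate thallium-flux fluorescence ratios in parental host cells more than 5 SD below the buffer control mean, cut at about 0.38 in these data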;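 also: ratio is peak minus minimum fluorescence divided by baseline fluorescence; actives read low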
KCNQ1 APC inh = human KCNQ1 inhibition validated by electrophysiology; KCNQ1-CHO cells, automated patch clamp current; calls only at 10 µM; shares compounds with KCNQ1 inh; 490 tested, 20% active;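 active = KCNQ1 current drop exceeding 3 SD of negative control wells, seen in both duplicate runs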;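 also: steady state current during a 2 s step from -80 to +40 mV; negative values mean current inhibition and positive values mean potentiation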
KCNQ2 spec = KCNQ1 inhibitor that also blocks rat KCNQ2 channel | shares compounds with KCNQ1 inh | KCNQ2 cells, FluxOR thallium flux fluorescence | inhibition, % at 10 µM | 1,600 tested, 71% active;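 active = mean percent inhibition of the KCNQ2 thallium signal more than 5 SD above the buffer-only control wells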;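 also: KCNQ2 expressed in CHO cells; 0% = buffer control wells and 100% = XE-991 inhibitor control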
KCNQ1 KCNE1 spec = KCNQ1 inhibitor that also blocks human KCNQ1/KCNE1 channel. KCNQ1/KCNE1 cells, FluxOR thallium flux fluorescence. inhibition, % at 10 µM. 1,600 tested, 77% active. shares compounds with KCNQ1 inh;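 active = mean percent inhibition of duplicate wells above the buffer-only control mean plus 3 SD of those controls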;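 also: 0% = buffer only wells and 100% = XE-991 inhibitor control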
An asterisk follows results filed as active; i = inactive; x = no result given; + = active, no number.

SMILES | KCC2 mod | KCNQ1 act | hERG rescue | KCNQ1 inh | KCNK9 inh | KCNK3 block | KCNQ1 inh valid | CHO Tl flux | KCNQ2 spec | KCNQ1 KCNE1 spec | others
Cn1c(=O)c(N)c2c3c(c(Br)ccc31)C(=O)c1ccccc1-2 | i | i | -33.7 | 21* | i | i | + | 0.0285* | i | i
COc1ccc(CC2(CO)CCN(CC3=Cc4cc(Cl)ccc4OC3)CC2)cc1 | -0.188 | i | -24.7 | 9* | i | i | 113.0* | 0.495 | 102.3%* | i | KCNQ1 APC inh=i
Cc1cc(OC(C)C(=O)N(Cc2ccco2)C2CCS(=O)(=O)C2)cc(C)c1Cl (configuration not stated) | x | i | -6.0 | i | i | i | x | x | x | x
CCC1(CC)NC(=O)N(CC(=O)Nc2ccc(C)cc2C)C1=O | x | x | x | x | x | i | x | x | x | x
COc1ccc(CCNc2ncnc3sc(C)cc23)cc1OC | x | i | -19.3 | 11* | i | i | 133.0* | 0.444 | 80.0%* | 82.5%* | KCNQ1 APC inh=i
Cc1cc(C)cc(NC(=O)CSc2nc3ccccc3nc2N2CCCC2)c1 | x | i | -9.6 | i | i | i | x | x | x | x
O=C(COC(=O)c1ncc(Cl)c(Cl)c1Cl)Nc1ccccc1OC(F)F | -0.965 | i | -13.5 | i | i | i | x | x | x | x
CCSc1nnc(-c2sc3nnc(-c4ccccc4)c(-c4ccccc4)c3c2N)o1 | i | i | -27.0 | 14* | i | i | + | 0.138* | i | i
Cc1ccc(NC(=O)CSCC(=O)Nc2ccccc2N2CCCCC2)cc1 | x | i | -15.7 | 8* | i | i | 114.5* | 0.424 | i | 167.5%* | KCNQ1 APC inh=+
c1ccc(CC2CCN(c3ncnc4sccc34)CC2)cc1 | -2.77 | i | -32.1 | 8* | i | i | 136.5* | 0.335* | 89.0%* | 175.5%*
O=C(C1CCC1)N1CCc2cc(S(=O)(=O)N3CCCCC3)ccc21 | -0.0565 | i | -7.4 | i | i | i | x | x | x | x
COCc1cc(N2CCN(c3ccccc3F)CC2)nc(-c2ccccc2)n1 | x | i | -3.5 | 6* | i | i | 51.0* | 0.506 | 59.7%* | 139.5%*
Cc1ccccc1C(=O)Nc1ccccc1NC(=O)c1ccccc1Br | x | i | -9.7 | i | i | i | x | x | x | x
COc1ccc(C)cc1NC(=O)CSc1nc2ccccc2nc1N1CC(C)OC(C)C1 (configuration not stated) | x | i | -8.8 | 7* | i | i | 105.0* | 0.436 | 95.0%* | 121.0%* | KCNQ1 APC inh=i
COc1ccc(Nc2cc(C)nc(NCc3ccccc3)n2)cc1 | 0.052 | i | -28.0 | 8* | i | i | 124.0* | 0.373* | 89.0%* | 97.5%*
O=C(CN1CCN(C(C(=O)Nc2ccc(F)cc2)c2ccccc2)CC1)NC1CC1 (configuration not stated) | x | x | x | x | x | i | x | x | x | x
Cc1[nH]c2ccccc2c1C(=O)COc1ccccc1 | -1.07 | i | -12.3 | 7* | i | i | 0.0 | 0.481 | 63.3%* | 40.0%*
CCCCOc1ccc(Br)cc1CSC(=N)N | -0.66 | i | -14.9 | 7* | i | i | 89.5* | 0.431 | 60.0%* | i | KCNQ1 APC inh=+
Cc1cccc(NC(=O)CC2C(=O)NCCN2C(=O)Nc2ccc(Cl)cc2)c1 (configuration not stated) | x | i | -3.4 | i | i | i | x | x | x | x
Cc1c(Br)cnn1C(C)C(=O)N1CCN(c2ccc(F)cc2)CC1 (configuration not stated) | x | x | x | x | x | i | x | x | x | x
CCN1/C(=C\c2ccc3cc(C)ccc3[n+]2CC)Sc2cc(C)c(C)cc21 | 0.107 | i | -15.1 | 17* | i | i | 169.5* | 0.259* | i | i
CCCCCCCCn1c(N2CCN(c3cccc(Cl)c3)CC2)nc2c1c(=O)[nH]c(=O)n2C | -0.268 | i | -9.7 | i | i | i | x | x | x | x
CC1CCN(CC(O)COCCC23CC4CC(CC(C4)C2)C3)CC1 (configuration not stated) | -0.681 | i | -8.7 | 7* | i | i | 72.5* | 0.376* | 79.0%* | 76.5%*
Nc1ccc(-c2cnc(N)c(C(=O)c3cccnc3)n2)cn1 | x | x | x | x | x | i | x | x | x | x
CCC(C)NC(=O)COc1ccccc1[N+](=O)[O-] (configuration not stated) | -0.727 | i | -5.0 | i | i | i | x | x | x | x
SMILES | KCC2 mod | KCNQ1 act | hERG rescue | KCNQ1 inh | KCNK9 inh | KCNK3 block | KCNQ1 inh valid | CHO Tl flux | KCNQ2 spec | KCNQ1 KCNE1 spec | others
CC(=O)c1cccc(NC(=O)c2ccc(N(Cc3ccccc3)S(C)(=O)=O)cc2)c1 | -0.00867 | i | -13.3 | i | i | i | x | x | x | x
O=C(COc1ccc2ccccc2c1)Nc1ccccc1C(=O)O | x | i | -9.1 | i | i | i | x | x | x | x
c1ccc2c(Nc3ccc(N4CCOCC4)cc3)nc(N3CCOCC3)nc2c1 | x | i | 0.1 | i | i | i | x | x | x | x
CN(c1ccccc1)S(=O)(=O)c1cccc(Cl)c1Cl | -2.17 | i | -16.0 | i | i | i | x | x | x | x
Cc1cccc(-c2nc(Nc3ccc(N4CCOCC4)cc3)c3ccccc3n2)c1 | -0.7 | i | -8.3 | 13* | i | i | 108.5* | 0.43 | 90.0%* | 147.5%* | KCNQ1 APC inh=i
O=C1N(Cc2cccc(Cl)c2)C[C@@H]2C[C@@H](c3cccn3-c3ccccn3)N3CCC[C@@]123 | 0.932 | i | -10.7 | 6* | i | i | 65.0* | 0.5 | 63.3%* | 46.5%*
O=C(Cn1nc(C(=O)O)c2ccccc2c1=O)Nc1cc(C(F)(F)F)ccc1-n1cncn1 | x | x | x | x | x | i | x | x | x | x
CCOc1ccc(C(C)=O)cc1CSC(=N)N | -0.537 | i | -3.5 | i | i | i | x | x | x | x
CC(=O)c1ccc(NC(=S)Nc2ccc(Br)c(Cl)c2)cc1 | 0.0796 | i | -29.4 | 6* | i | i | 61.0* | 0.454 | i | i
COc1ccc(CCNC(=O)C2CCCN(S(=O)(=O)c3ccc(F)cc3)C2)cc1OC (configuration not stated) | x | i | -12.6 | i | i | i | x | x | x | x
CCn1c(SCC(=O)Nc2ccc(F)cc2)nc2ccccc2c1=O | x | i | -6.8 | i | i | i | x | x | x | x
COc1ccc(C)cc1NC(=O)CCCN1C(=S)NC(C)(C)CC1C (configuration not stated) | 0.0753 | i | -11.9 | 6* | i | i | 0.0 | 0.482 | i | i
